Reference: ChEMBL document CHEMBL5500386, “Design, synthesis and bioactivity evaluation of 4-hydroxycoumarin derivatives as potential anti-inflammatory agents against acute lung injury and colitis” (Eur J Med Chem, 2024)
The source made the active and inactive calls. The calls are words filed in the database; no cut-off is given here.

Experiments:
[1] = system: THP-1; assay: Antiinflammatory activity in LPS-induced human THP-1 cells assessed as reduction in IL-6 mRNA transcription pretreated for 2 hrs followed by LPS stimulation and measured after 6 hrs by RT-qPCR analysis; assay type: functional, cell-based; conditions: dose 2.5-10 µM
Outline: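 J774A.1 or THP-1 cells pretreated with compound for 2 h, then LPS 0.5 μg/mL for 6 h, in triplicate. Total RNA extracted and reverse-transcribed. IL-6 quantified by RT-qPCR over 40 cycles and normalised to β-actin.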

[2] = system: Mus musculus; assay: Protection against LPS-induced C57BL/6 mouse model of acute lung injury assessed as reduction in interstitial edema in lungs at 20 mg/kg, po administered 3 times for every 12 hrs followed by LPS stimulation at 5 mg/kg and measured after 6 hrs by immunohistochemical staining based analysis; assay type: functional, organism-based; conditions: time 30.0 hrs
Outline: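 LPS-induced ALI in C57BL/6 mice: 20 mg/kg orally three times at 12 h intervals, then intratracheal LPS 5 mg/kg, lungs taken at 6 h. F4/80 IHC: xylene deparaffinisation, citrate pH 6 retrieval for 25 min, primary antibody at 4 °C for 12 h, secondary 1:2000, DAB and hematoxylin. Viewed at ×20.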

[3] = system: Mus musculus; assay: Protection against LPS-induced C57BL/6 mouse model of acute lung injury assessed as reduction in immune markers in lungs at 20 mg/kg, po administered 3 times for every 12 hrs followed by LPS stimulation at 5 mg/kg and measured after 6 hrs by H and E staining based analysis; assay type: functional, organism-based; conditions: time 30.0 hrs
Outline: (§1)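 LPS-induced ALI in C57BL/6 mice: 20 mg/kg orally three times at 12 h intervals, then intratracheal LPS 5 mg/kg, killed at 6 h. Lungs paraffin-embedded, cut into 5 μm sections and H&E stained. Viewed at ×20.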

[4] = system: Mus musculus; assay: Protection against LPS-induced C57BL/6 mouse model of acute lung injury assessed as reduction in destruction of the alveolar cell structure at 20 mg/kg, po administered 3 times for every 12 hrs followed by LPS stimulation at 5 mg/kg and measured after 6 hrs by H and E staining based analysis; assay type: functional, organism-based; conditions: time 30.0 hrs; outline: as §1
[5] = Acute toxicity in male ICR mouse assessed as histopathological changes in heart at 500 to 1000 mg/kg, po administered daily for 10 days by H and E staining based analysis; assay type: organism-based; conditions: in vivo, 240 h, dose 500-1000 mg/kg, time 10 day
Outline: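 Male ICR mice (8 weeks, 30 g ± 2 g), acclimatised 1 week, randomised into 1000 mg/kg, 500 mg/kg and untreated control groups (n = 24 total). Dosed by daily gavage, compound dissolved in 0.5 % DMSO then added to normal saline. Body weight and behaviour recorded daily. Euthanised after 10 days; heart, liver, spleen, lung and kidney examined by H&E staining.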

[6] = system: J774.A1; assay: Antiinflammatory activity in LPS-induced mouse J774.a1 cells assessed as inhibition of IL-6 production by measuring fold change at 10 uM pretreated for 2 hrs followed by LPS stimulation and measured after 30 mins by ELISA relative to 4-hydroxycoumarin; assay type: functional; conditions: time 2.5 hrs
[7] = system: Mus musculus; assay: Protection against LPS-induced C57BL/6 mouse model of acute lung injury assessed as reduction in protein level in BALF at 20 mg/kg, po administered 3 times for every 12 hrs followed by LPS stimulation at 5 mg/kg and measured after 6 hrs; assay type: functional, organism-based; conditions: time 30.0 hrs
Outline: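 C57BL/6 mice, 6 per group. Gavaged at 20 mg/kg three times at 12 h intervals; controls received saline, and dexamethasone 20 mg/kg served as reference. After the last dose, LPS 5 mg/kg given intratracheally. At 6 h, blood collected for serum IL-6 by ELISA. Left lung lavaged with 3 × 200 μL saline, and BALF assayed for IL-6, total protein and neutrophil count. Mean ± SEM, n = 6.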

For `CC(=O)N1CCN(CCOc2cc(=O)oc3ccccc23)CC1`, which Activity [1] is on record?
Its Activity is “Dose-Dependent Effect”.

And the Activity [2]?
The Activity was “Active”.

What about the Activity [3] of the same compound?
The Activity was “Active”.

And the Activity [4]?
Its Activity is “Active”.

And the Activity [5]?
Its Activity is “Non-Toxic”.

What about the “fold change (FC)” value [6] of the same compound?
Its value is 3.

What about the Activity [7] of the same compound?
The Activity was “Active”.
